Data taken from ChEMBL document CHEMBL1154198, “Chemical genetics of Plasmodium falciparum” (Nature, 2010).

Experiments:
Plasmodium falciparum [1] = test: ST_JUDE: Plasmodium falciparum 3D7 EC50 (uM) as measured by SYBR green dye; format: functional, organism-based
Plasmodium falciparum [2] = test: ST_JUDE: Cytotoxicity against Plasmodium falciparum W2; format: functional, organism-based
Plasmodium falciparum [3] = test: ST_JUDE: Cytotoxicity against Plasmodium falciparum Dd2; format: functional, organism-based
Plasmodium falciparum [4] = test: ST_JUDE: Cytotoxicity against Plasmodium falciparum K1; format: functional, organism-based
Summary of the method: (§1)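 Asexual P. falciparum grown in human erythrocytes, exposed to compounds for 72 h, and growth read as the DNA quantity in treated versus control cultures. Dose-response run at 12 concentrations from 10 μM to 5 nM.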

[5] = ST_JUDE: Cytotoxicity using luciferase to measure ATP as an indicator of the viability of human Burkitt''s lymphoma lymphoblast cells (Raji); format: toxicity, cell-based
Plasmodium falciparum [6] = test: ST_JUDE: Cytotoxicity against Plasmodium falciparum D10 transfected with yeast DHOD; format: functional, organism-based
Plasmodium falciparum [7] = test: ST_JUDE: Cytotoxicity against Plasmodium falciparum V1/S; format: functional, organism-based
Plasmodium falciparum [8] = test: ST_JUDE: Plasmodium falciparum K1 EC50 (uM) as measured by SYBR green dye; format: functional, organism-based
Toxoplasma gondii = test: ST_JUDE: Growth inhibition of to Toxoplasma gondii, in human U-2OS cells, as measured by luciferase.; format: functional, organism-based; conditions: RH, U2OS
Summary of the method: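 T. gondii parasites engineered to express luciferase; drug sensitivity read by luminescence.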

Leishmania major = test: ST_JUDE: Cytotoxicity using Alamar Blue to measure viability of Leishmania major; format: functional, organism-based
Summary of the method: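 L. major promastigotes; drug susceptibility read with Alamar Blue.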

Plasmodium falciparum [9] = test: ST_JUDE: Cytotoxicity against Plasmodium falciparum SB-A6; format: functional, organism-based
[10] = ST_JUDE: Cytotoxicity using luciferase to measure ATP as an indicator of the viability of human epithelial hepatocellular carcinoma cells (HepG2); format: toxicity, cell-based
Plasmodium falciparum [11] = test: ST_JUDE: Cytotoxicity against Plasmodium falciparum 3D7; format: functional, organism-based; summary of the method: as §1
[12] = ST_JUDE: Cytotoxicity using luciferase to measure ATP as an indicator of the viability of human foreskin fibroblast cells (BJ); format: toxicity, cell-based
Trypanosoma brucei = test: ST_JUDE: Cytotoxicity using luciferase to measure ATP as an indicator of the viability of Trypanosoma brucei; format: functional, organism-based
[13] = ST_JUDE: Cytotoxicity using luciferase to measure ATP as an indicator of the viability of human epithelial embryonic kidney cells (HEK293); format: toxicity, cell-based

SMILES: OC(CNC1CCCCC1)Cn1c2ccc(Cl)cc2c2cc(Cl)ccc21 (stereo not drawn)
- EC50 (Plasmodium falciparum [1]): 0.388 µM
- EC50 (Plasmodium falciparum [2]): 0.177 µM
- EC50 (Plasmodium falciparum [3]): 0.132 µM
- EC50 (Plasmodium falciparum [4]): 0.348 µM
- EC50 [5]: > 38.8 µM
- EC50 (Plasmodium falciparum [6]): 0.916 µM
- EC50 (Plasmodium falciparum [7]): 0.975 µM
- EC50 (Plasmodium falciparum [8]): 0.172 µM
- EC50 (Toxoplasma gondii): > 21.3 µM
- EC50 (Leishmania major): > 16.6 µM
- EC50 (Plasmodium falciparum [9]): 1.05 µM
- EC50 [10]: 17.2 µM
- EC50 (Plasmodium falciparum [11]): 1.39 µM
- EC50 [12]: > 38.8 µM
- EC50 (Trypanosoma brucei): 1.97 µM
- EC50 [13]: > 38.8 µM

SMILES: Cc1cccc(CN2CCC(CNC(=S)Nc3ccc4nc(N5CCN(C)CC5)cc(C)c4c3)CC2)c1
- EC50 (Plasmodium falciparum [1]): 0.395 µM
- EC50 (Plasmodium falciparum [2]): 2.23 µM
- EC50 (Plasmodium falciparum [3]): 0.506 µM
- EC50 (Plasmodium falciparum [4]): 0.995 µM
- EC50 [5]: 22.6 µM
- EC50 (Plasmodium falciparum [6]): 1.05 µM
- EC50 (Plasmodium falciparum [7]): 1.99 µM
- EC50 (Plasmodium falciparum [8]): 1.25 µM
- EC50 (Toxoplasma gondii): > 23.2 µM
- EC50 (Leishmania major): > 18.1 µM
- EC50 (Plasmodium falciparum [9]): 0.708 µM
- EC50 [10]: 6.04 µM
- EC50 (Plasmodium falciparum [11]): 1.14 µM
- EC50 [12]: 9.56 µM
- EC50 (Trypanosoma brucei): 4.8 µM
- EC50 [13]: 13.6 µM

SMILES: CCCO/C(O)=C1\C(C)=NC2=C(C(=O)CC(c3ccc(OC)c(OC)c3)C2)C1c1ccccc1OC (stereo not drawn)
- EC50 (Plasmodium falciparum [1]): 0.276 µM
- EC50 (Plasmodium falciparum [2]): 0.29 µM
- EC50 (Plasmodium falciparum [3]): 0.416 µM
- EC50 (Plasmodium falciparum [4]): 0.328 µM
- EC50 [5]: > 47 µM
- EC50 (Plasmodium falciparum [6]): 0.414 µM
- EC50 (Plasmodium falciparum [7]): 0.392 µM
- EC50 (Plasmodium falciparum [8]): 0.125 µM
- EC50 (Toxoplasma gondii): 16.1 µM
- EC50 (Leishmania major): > 20.1 µM
- EC50 (Plasmodium falciparum [9]): 0.288 µM
- EC50 [10]: > 47 µM
- EC50 (Plasmodium falciparum [11]): 0.385 µM
- EC50 [12]: > 47 µM
- EC50 (Trypanosoma brucei): 10.4 µM
- EC50 [13]: > 47 µM
